Data as given in ChEMBL document CHEMBL1149835, “Citrinin dimers from the halotolerant fungus Penicillium citrinum B-57” (J Nat Prod, 2008).

Assays:
[1] = test system: Radical scavenging activity; assay: Antioxidant activity assessed as DPPH free radical scavenging activity after 30 mins; type: functional
Outline: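 DPPH dissolved in MeOH; 160 µL of reaction mixture containing test sample combined with 40 µL DPPH solution, kept in the dark 30 min. Absorbance read at 520 nm and percent inhibition calculated. IC50 (µM giving 50% inhibition of DPPH radical) derived from the log-dose inhibition curve. L-ascorbic acid served as positive control.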

[2] = Cytotoxicity against mouse NS1 cells; type: functional
A549 = assay: Cytotoxicity against human A549 cells after 24 hrs by SRB assay; type: functional, cell-based; conditions: A549, 24 h
Outline: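 SRB method: cells plated at 2 × 10^5 cells/mL, then test solutions in MeOH added and cultured a further 24 h. Cells fixed with 12% trichloroacetic acid, stained with 0.4% SRB, absorbance read at 515 nm. IC50 (concentration inhibiting proliferation 50%) calculated from the linear portion of log dose-response curves; paclitaxel positive control.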

Bel-7402 = assay: Cytotoxicity against human Bel7402 cells after 24 hrs by SRB assay; type: functional, cell-based; conditions: Bel-7402, 24 h
P388 = assay: Cytotoxicity against mouse P388 cells after 72 hrs by MTT assay; type: functional, cell-based; conditions: P388, 72 h
Outline: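 P388 and HL-60 cells seeded at 5 × 10^4 cells/mL and pre-incubated 24 h. Test solutions in MeOH added, then 72 h exposure. MTT (5 mg/mL solution) added for 4 h, formazan dissolved in DMSO, absorbance read at 540 nm. IC50 taken from the linear part of log dose-response curves. Paclitaxel as positive control.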

HL-60 = assay: Cytotoxicity against human HL60 cells after 72 hrs by MTT assay; type: functional, cell-based; conditions: HL-60, 72 h

Structure (SMILES) | IC50 [1] [µM] | other results
Cc1cc(O)c(C)c(O)c1C | 3.8 | –
O=C1O[C@H]([C@@H](O)CO)C(O)=C1O [ASCORBIC ACID] | 22.7 | –
CC1=C2C(=CO[C@H](C)[C@H]2C)C(O)=C(C(=O)O)C1=O [CITRININ] | 160 | –
Cc1c2c(c3oc4cc(=O)c(C)c5c-4c(c3c1O)O[C@H](C)[C@H]5C)O[C@H](C)[C@H]2C [DICITRININ A] | 10.6 | LD99 [2]: 6.3 µg/mL
Cc1c(O)c(C(=O)O)c(O)c2c1[C@H](C)[C@@H](C)OC2 [DIHYDROCITRININ] | 123 | –
Cc1c(O)c(C(=O)O)c(O)c2c1[C@H](C)[C@@H](C)OC2=O [DIHYDROCITRINONE] | > 1000 | –
CC(=O)O[C@H]1C(=O)[C@@]2(C)[C@H]([C@H](OC(=O)c3ccccc3)[C@]3(O)C[C@H](OC(=O)[C@H](O)[C@@H](NC(=O)c4ccccc4)c4ccccc4)C(C)=C1C3(C)C)[C@]1(OC(C)=O)CO[C@@H]1C[C@@H]2O [PACLITAXEL] | – | IC50 (A549): 0.93 µM
Cc1c(O)c2c(c3c1[C@H](C)[C@@H](C)O3)Oc1cc(O)c(C)c3c1[C@H]2O[C@H](C)[C@H]3C [PENICITRINOL A] | 26.8 | –
CO[C@@]12O[C@H](C)[C@@H](C)C1=C(C)C(=O)C1=C2Oc2cc(O)c(C)c3c2[C@H]1O[C@H](C)[C@H]3C [PENICITRINOL B] | 291 | IC50 (Bel-7402): > 50 µM; IC50 (P388): > 50 µM; IC50 (A549): > 50 µM; IC50 (HL-60): > 50 µM

Now from value to compound, other results behind:

IC50 [1] [µM] | Structure (SMILES) | other results
58.7 | CC1=C([C@H](C)[C@@H](C)OC=O)C(=O)C2=C(C1=O)[C@@H]1O[C@H](C)[C@@H](C)c3c(C)c(O)cc(c31)O2 [CITRININ H1] | –
0.8 | Cc1cc(O)cc(O)c1 [ORCINOL] | –
55.3 | Cc1c([C@H](C)[C@H](C)O)c(O)c2oc3cc(=O)c(C)c4c-3c(c2c1O)O[C@H](C)[C@H]4C [PENNICITRINONE C] | IC50 (Bel-7402): > 50 µM; IC50 (P388): > 50 µM; IC50 (A549): > 50 µM; IC50 (HL-60): > 50 µM
796 | Cc1c([C@H](C)[C@@H](C)O)cc(O)c(C(=O)O)c1O [PHENOL A ACID] | –
22.5 | Cc1c(O)cc(O)cc1[C@H](C)[C@@H](C)O [PHENOL A] | –
> 1000 | Cc1c(O)c(C)c2c(c1O)C(=O)OC(C)(O)C2 (centres undefined) [SCLEROTININ B] | –
